Experimental data published in ChEMBL document CHEMBL3399930, “Rat hormone sensitive lipase inhibition by cyclipostins and their analogs” (Bioorg Med Chem, 2015).

biological target: T1, Hormone-sensitive lipase (Rattus norvegicus, UniProt P15304); test: Inhibition of rat hormone sensitive lipase assessed as oleic acid release from [3H]triolein by scintillation counting
T1 sequence (P15304 whole entry): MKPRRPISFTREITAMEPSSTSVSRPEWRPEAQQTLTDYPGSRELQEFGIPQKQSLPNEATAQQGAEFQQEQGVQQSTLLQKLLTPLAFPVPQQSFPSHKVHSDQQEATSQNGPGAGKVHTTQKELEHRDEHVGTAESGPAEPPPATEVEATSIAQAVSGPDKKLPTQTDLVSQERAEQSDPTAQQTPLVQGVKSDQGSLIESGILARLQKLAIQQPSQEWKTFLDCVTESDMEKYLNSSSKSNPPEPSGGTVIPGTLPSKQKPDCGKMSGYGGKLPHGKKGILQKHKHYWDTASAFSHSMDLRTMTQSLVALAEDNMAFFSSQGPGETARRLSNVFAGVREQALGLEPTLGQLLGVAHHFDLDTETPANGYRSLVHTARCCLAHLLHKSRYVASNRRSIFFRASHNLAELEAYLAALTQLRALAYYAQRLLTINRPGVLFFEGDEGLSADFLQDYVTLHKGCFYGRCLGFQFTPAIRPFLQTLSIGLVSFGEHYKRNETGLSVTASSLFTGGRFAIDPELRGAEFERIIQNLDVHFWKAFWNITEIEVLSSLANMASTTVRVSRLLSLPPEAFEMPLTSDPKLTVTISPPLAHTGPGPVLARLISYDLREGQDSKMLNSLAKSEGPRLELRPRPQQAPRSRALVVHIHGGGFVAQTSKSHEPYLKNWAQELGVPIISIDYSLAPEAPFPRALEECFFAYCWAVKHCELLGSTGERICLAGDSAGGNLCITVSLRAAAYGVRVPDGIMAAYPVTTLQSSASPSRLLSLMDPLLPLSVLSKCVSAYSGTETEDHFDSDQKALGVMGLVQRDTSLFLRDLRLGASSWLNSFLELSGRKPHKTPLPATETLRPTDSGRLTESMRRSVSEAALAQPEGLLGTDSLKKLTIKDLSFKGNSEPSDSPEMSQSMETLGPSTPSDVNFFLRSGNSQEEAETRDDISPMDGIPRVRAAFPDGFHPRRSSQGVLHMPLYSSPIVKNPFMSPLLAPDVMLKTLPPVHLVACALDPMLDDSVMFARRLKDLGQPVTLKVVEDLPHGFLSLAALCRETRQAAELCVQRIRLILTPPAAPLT
Outline: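 His-tagged rat HSL expressed in baculovirus-infected Sf9 cells, Ni-NTA purified. Enzyme (20–100 nM) preincubated 30 min on ice with inhibitor-containing PC/PI liposomes, no triolein. Substrate: liposomes of 200 μM PC/PI (3:1 w/w) with 500 μM triolein plus 3H-triolein. Buffer: 25 mM Tris, 150 mM NaCl, 0.2 mM EDTA, 1 mM β-mercaptoethanol, pH 7.4, with 0.2% BSA. Run at 37°C. Samples taken every 10 min (6–8 points), oleate extracted and counted. IC50 is the inhibitor level giving 50% activity, in triplicate.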

First: CCCCCCCCCCCCCCCC[C@H]1CC[P@@](=O)(OC)OC(C)=C1C(=O)OC
Second: CCCCCCCCCCCCCCCC[C@@H]1CC[P@@](=O)(OC)OC(C)=C1C(=O)OC (relative stereo)
The IC50 of the first is 6-fold lower: 10 µM for the first, 60 µM for the second.

`CO[P@]1(=O)OC[C@H]2COC(=O)C2=C(C)O1` (relative stereo) [CYCLOPHOSTIN] and `CO[P@]1(=O)OC[C@@H]2COC(=O)C2=C(C)O1` (relative stereo) cannot be ordered by IC50: > 100 µM for the first, > 100 µM for the second.

Going from `CCCCCCCCCCCCCCCCOP1(=O)OC(C)=C(C(=O)OC)CCC1(F)F` (stereo not given) to `CCCCCCCCCCCCCCCCOP1(=O)OCCC(C(=O)OC)=C(C)O1` (stereo not given), the IC50 falls from > 100 µM to 0.06 µM.

First: CCCCCCCCCCCCCCCCCC[C@H]1CC[P@@](=O)(OC)OC(C)=C1C(=O)OC (relative stereo)
Second: CCCCCCCCCCCCCCCCCC[C@@H]1CC[P@@](=O)(OC)OC(C)=C1C(=O)OC (relative stereo)
The IC50 of the first is lower: 27 µM for the first, > 100 µM for the second. The first is the more potent here.

First: CCCCCCCCCCCCCCCCO[P@]1(=O)OC[C@H]2COC(=O)C2=C(C)O1 (relative stereo)
Second: CCCCCCCCCCCCCCCCO[P@]1(=O)OC[C@@H]2COC(=O)C2=C(C)O1 (relative stereo)
The IC50 of the first is 17-fold higher: 0.42 µM for the first, 0.025 µM for the second.

`CCCCCCCCCCCCCCCO[P@]1(=O)CC[C@@H]2COC(=O)C2=C(C)O1` (racemic) and `CCCCCCCCCCCCCCCO[P@]1(=O)CC[C@H]2COC(=O)C2=C(C)O1` (racemic) are within 1.5-fold of each other in IC50: 0.45 µM for the first, 0.47 µM for the second.

First: CCCCCCCCCCCCCCCCO[P@]1(=O)CC[C@H]2COC(=O)C2=C(C)O1 (racemic)
Second: CCCCCCCCCCCCCCCCO[P@]1(=O)CC[C@@H]2COC(=O)C2=C(C)O1 (racemic)
The IC50 of the first is 19-fold lower: 0.36 µM for the first, 6.9 µM for the second. The first is the more potent here.

First: CO[P@@]1(=O)CC[C@H]2COC(=O)C2=C(C)O1 (relative stereo)
Second: CCCCCCCCCCCCCCCO[P@]1(=O)OC[C@H]2COC(=O)C2=C(C)O1 (racemic)
The IC50 of the first is 1300-fold higher: 100 µM for the first, 0.075 µM for the second. The second is the more potent here.

Going from `CCCCCCCCCCCC[C@@H]1CC[P@@](=O)(OC)OC(C)=C1C(=O)OC` (relative stereo) to `CCCCCCCCCCCC[C@H]1CC[P@@](=O)(OC)OC(C)=C1C(=O)OC` (relative stereo), the IC50 falls from 35 µM to 13.5 µM (2.6-fold).

`CCCCCCCCCCCCCCCO[P@]1(=O)OC[C@@H]2COC(=O)C2=C(C)O1` (racemic) was tested, and the IC50 was 0.9 µM.

biological target: T1, Hormone-sensitive lipase; test: Irreversible inhibition of rat hormone sensitive lipase assessed as relative residual activity by kinetic analysis
Outline: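 Recombinant His-tagged rat HSL, no preincubation, added directly at 37°C to liposomes containing both [3H]triolein and inhibitor, at several inhibitor concentrations. Samples every 3–5 min over 30 min. Released oleic acid extracted and measured by scintillation. Residual activity versus inhibitor concentration and time fitted to an irreversible inactivation scheme (k-2 ≈ 0) to obtain binding and inactivation constants.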

`CCCCCCCCCCCCCCCCO[P@]1(=O)OC[C@@H]2COC(=O)C2=C(C)O1` (relative stereo) gave a Ki of 0.04 µM.
